Experimental data as given in ChEMBL document CHEMBL4316652, “Kenalactams A-E, Polyene Macrolactams Isolated from Nocardiopsis CG3” (J Nat Prod, 2019).
≈ marks a conversion by molar mass, not a printed value. Calls of active or inactive are those of the source. The calls are words filed in the database; no cut-off is given here.

How the values were obtained:
L929 = test: Cytotoxicity against mouse L929 cells measured after 5 days by MTT assay; format: cell-based
KB 3-1 = test: Cytotoxicity against human KB3-1 cells measured after 5 days by MTT assay; format: functional, cell-based
MCF7 = test: Cytotoxicity against human MCF7 cells measured after 5 days by MTT assay; format: functional, cell-based; details: MCF7, 120 h
PC-3 = test: Cytotoxicity against human PC3 cells measured after 5 days by MTT assay; format: functional, cell-based; details: PC-3, 120 h
A549 = test: Cytotoxicity against human A549 cells measured after 5 days by MTT assay; format: functional, cell-based; details: A549, 120 h
SK-OV-3 = test: Cytotoxicity against human SKOV3 cells measured after 5 days by MTT assay; format: functional, cell-based; details: SK-OV-3, 120 h
Candida albicans [1] = test: Antifungal activity against amphotericin B-resistant Candida albicans; format: functional
In short: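 Broth serial dilution MIC in 96-well plates using MYG medium for fungi (1.0% phytone peptone, 1.0% glucose, 50 mM HEPES, pH 7.0). Compounds were added as 20 µL aliquots of a 1 mg/mL stock, giving 67 μg/mL final in the first well. Methanol served as negative control.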

Staphylococcus aureus = test: Antibacterial activity against Staphylococcus aureus Newman by serial dilution method; format: functional
Escherichia coli = test: Antibacterial activity against Escherichia coli DSM1116 by serial dilution method; format: functional
Bacillus subtilis = test: Antibacterial activity against Bacillus subtilis DSM10 by serial dilution method; format: functional
Mucor hiemalis = test: Antifungal activity against Mucor hiemalis DSM 2656 by serial dilution method; format: functional
In short: (§1)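 Fungi were tested by serial dilution in MYG medium (1.0% phytone peptone, 1.0% glucose, 50 mM HEPES, pH 7.0). The top well held 67 μg/mL final, from a 1 mg/mL stock. Methanol served as negative control. The MIC was recorded.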

Candida albicans [2] = test: Antifungal activity against Candida albicans DSM 1665 by serial dilution method; format: functional; in short: as §1
Hepatitis C virus = test: Antiviral activity against HCV JC1 infected in human Huh7.5 cells assessed as reduction in viral infection treated for 4 hrs followed by compound washout and measured after 3 days by luciferase reporter gene assay; format: functional, organism-based; details: Hepacivirus hominis
In short: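 Huh-7.5 cells were electroporated with the Luc-Jc1 reporter virus in the presence of compound. After 4 h the inoculum was removed, and the monolayers were washed three times with PBS and given fresh compound-free medium. Cells were lysed at 3 days for luciferase read-out. Runs were in duplicate, reported as mean and standard deviation.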

Trypanosoma brucei = test: Antimicrobial activity against Trypanosoma brucei; format: functional
[3] = Mus musculus, L929, 120 h, read-out: IC50
[4] = Homo sapiens, KB 3-1, 120 h, read-out: IC50

| Compound | IC50 (KB 3-1; [4]) [µM] | IC50 (PC-3) [µM] | IC50 (A549) [µM] | IC50 (SK-OV-3) [µM] | MIC (Staphylococcus aureus) | MIC (Escherichia coli) | MIC (Bacillus subtilis) | MIC (Mucor hiemalis) | MIC (Candida albicans [2]) | Activity (Hepatitis C virus) | also measured |
| --- | --- | --- | --- | --- | --- | --- | --- | --- | --- | --- | --- |
| C/C(=C\c1csc(C)n1)[C@@H]1C[C@@H]2O[C@]2(C)CCC[C@H](C)[C@H](O)[C@@H](C)C(=O)C(C)(C)[C@@H](O)CC(=O)O1 [PATUPILONE] | 5.3e-05 | 0.0022 | 0.004 | 0.00024 | – | – | – | – | – | – | IC50 (L929; [3]): 0.00075 µM; IC50 (MCF7): 7.4e-05 µM |
| CC1=C\C=C\C=C\C(C)CNC(=O)/C=C(O)/C=C/C(C)=C/C=C/C(O)C(O)C(O)C(=O)/C=C\C=C\1 (stereo unspecified) | – | – | – | – | – | – | – | – | – | – | MIC (Candida albicans [1]): 4 µg/mL (≈ 8.31 µM) |
| CC1=C\C=C\C=C/C=C\[C@H](C)CNC(=O)/C(C)=C/C=C/C(C)=C/C=C/C=C\C=C/[C@H](C)CNC(=O)\C(C)=C\C=C\1 | 2.4 | 2.1 | 6.5 | 5.5 | 66.7 µg/mL (≈ 124 µM) | – | – | – | – | – | IC50 (L929; l929): Non-Toxic |
| CC1=C/[C@H](O)[C@H](O)\C=C/C=C/C=C/C=C\C=C/[C@H](C)CNC(=O)\C=C/C=C/1 | – | – | – | – | inactive | inactive | inactive | inactive | inactive | inactive | – |
| C\C1=C/C=C/C=C/C=C\C=C/[C@H](C)CNC(=O)/C(C)=C/C=C/C=C/C=C\C=C/[C@H](C)CNC1=O | 6.8 | 6.3 | 16.3 | 14.2 | 66.7 µg/mL (≈ 145 µM) | inactive | inactive | 66.7 µg/mL (≈ 145 µM) | 66.7 µg/mL (≈ 145 µM) | Active | IC50 (L929; [3]): 32.8 µM; IC50 (MCF7): 16.4 µM |
| C/C1=C/C=C/C(C)=C/C=C/C=C\C=C/[C@H](C)CNC(=O)/C(C)=C/C=C/C(C)=C/C=C/C=C\C=C/[C@H](C)CNC1=O | – | – | – | – | – | inactive | inactive | inactive | inactive | Active | – |
| CC1=C\C=C\C[C@H](C)NC(=O)/C=C/C=C/C=C/[C@H](C)[C@@H](O)[C@H](O)[C@@H](O)C[C@@H](O)/C=C\C=C\C(C)=C\1 | – | – | – | – | – | – | – | – | – | – | MIC (Trypanosoma brucei): 0.8 µM (≈ 0.387 µg/mL) |
| NYSTATIN | – | – | – | – | – | – | – | 4.16 µg/mL | 8.8 µg/mL | – | – |
| CC1=C/[C@H](O)[C@H](O)\C=C/C=C/C=C/C=C\C=C/[C@H](C)CNC(=O)/C=C/C=C/1 | – | – | – | – | – | – | – | – | – | – | IC50 (L929; l929): Non-Toxic; IC50 (KB 3-1; kb 3-1): Not Active |
| CN(C)[C@@H]1C(O)=C(C(N)=O)C(=O)[C@@]2(O)C(O)=C3C(=O)c4c(O)cccc4[C@@](C)(O)[C@H]3[C@H](O)[C@@H]12 [OXYTETRACYCLINE] | – | – | – | – | 0.05 µg/mL (≈ 0.109 µM) | 1.66 µg/mL (≈ 3.61 µM) | 2.08 µg/mL (≈ 4.52 µM) | – | – | – | – |
| CC1=C\C=C\C=C\C=C/C=C\[C@H](C)CNC(=O)/C(C)=C/C=C/C=C/C=C\C=C/[C@H](C)CNC(=O)\C(C)=C\1 | 5.4 | 5 | 32.1 | 10 | 16.7 µg/mL (≈ 33.5 µM) | inactive | inactive | inactive | inactive | Active | IC50 (L929; [3]): 42.2 µM; IC50 (MCF7): 18.1 µM |
